Results: ChEMBL document CHEMBL2434891, “Design, synthesis, and in vitro cancer cell growth inhibition evaluation and antimalarial testing of trioxanes installed in cyclic 2-enoate substructures” (Eur J Med Chem, 2013)
Converted amounts (≈) assume the structure as drawn. The source made the active and inactive calls. The rule behind the calls is not given here.

Assays:
[1] = test system: MV4-11; experiment: Antiproliferative activity against human MV4-11 cells after 72 hrs by MTT assay; assay type: functional, cell-based; conditions: MV4-11, 72 h
[2] = test system: BALB/3T3; experiment: Cytotoxicity against mouse BALB/3T3 cells after 72 hrs by SRB assay; assay type: cell-based; conditions: BALB/3T3, 72 h
How it was run: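 Adherent cells grown at 37 °C and 5% CO2. A549 and HCT116 were in RPMI 1640/OptiMEM (50:50) with 5% FBS; BALB/3T3 in Dulbecco medium with 10% FBS and pyruvate. Seeded at 1×10^4/well 24 h before dosing, then 72 h at 10–0.01 µg/mL final. Fixed with cold 50% TCA, stained with 0.4% SRB, dye extracted in 10 mM Tris, read at 540 nm.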

[3] = test system: A549; experiment: Cytotoxicity against human A549 cells after 72 hrs by SRB assay; assay type: functional, cell-based; conditions: A549, 72 h
How it was run: (§1)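 Adherent cells grown at 37 °C and 5% CO2. Seeded at 1×10^4/well 24 h before dosing, then 72 h at 10–0.01 µg/mL final. Fixed with cold 50% TCA, stained with 0.4% SRB, dye extracted in 10 mM Tris, read at 540 nm.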

[4] = test system: HCT-116; experiment: Cytotoxicity against human HCT116 cells after 72 hrs by SRB assay; assay type: functional, cell-based; conditions: HCT-116, 72 h; how it was run: as §1
[5] = Binding affinity to hemin assessed as hemin-induced oxidative damage in 0.1 M tris buffer at pH 9 at 25 to 500 uM after 2 hrs by UV-vis absorption spectroscopy in presence of methylene blue
How it was run: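 Methylene blue (10 µM) used as substrate for heme-catalysed oxidation. Compound incubated 2 h at 37 °C with hemin (6 µM) and methylene blue in 60% 0.1 M Tris buffer (pH 9.0) and 40% DMSO. Mixture absorbance then read by UV–vis spectrophotometry.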

[6] = Binding affinity to hemin assessed as complexation of hemin-endoperoxides in 0.1 M tris buffer at pH 9 at 25 to 500 uM after 24 hrs by UV-vis absorption spectroscopy
How it was run: (§2)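 Hemin held at 6 µM with compound at 0–500 µM in 60% 0.1 M Tris buffer (pH 9.0) and 40% DMSO. Mixtures incubated 12 h or 24 h.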

[7] = Binding affinity to hemin assessed as complexation of hemin-endoperoxides in 0.1 M tris buffer at pH 9 at 25 to 500 uM after 12 hrs by UV-vis absorption spectroscopy; how it was run: as §2
[8] = test system: L6; experiment: Cytotoxicity against rat L6 cells after 70 hrs by alamar blue assay; conditions: L6, 70 h
[9] = test system: Plasmodium falciparum; experiment: Antimalarial activity against erythrocytic stage of Plasmodium falciparum NF54 infected in RBC after 48 hrs by [3H]-hypoxanthine incorporation assay; assay type: functional, organism-based

Structure (SMILES) | IC50 [1] [µM] | IC50 [2] [µM] | IC50 [3] [µM] | IC50 [4] [µM] | further results
COc1ccc(C2O[C@]34CC(c5ccc(C(F)(F)F)cc5)OC(=O)C3=C[C@@]2(C)OO4)cc1 (stereo partly drawn) | 4.84 | – | – | – | –
C[C@]12C=C3C(=O)OC(c4ccccc4Br)C[C@@]3(OO1)OC2c1ccc([N+](=O)[O-])cc1 (stereo partly drawn) | 0.837 | 7.53 | 11.6 | 7.08 | –
COc1ccc(C2C[C@]34OO[C@](C)(C=C3C(=O)O2)C(c2ccc([N+](=O)[O-])cc2)O4)cc1 (stereo partly drawn) | 0.735 | 7.36 | 8.44 | 7.5 | –
C[C@]12C=C3C(=O)OC(c4ccc(Cl)cc4)C[C@@]3(OO1)OC2c1ccc([N+](=O)[O-])cc1 (stereo partly drawn) | 0.593 | 8.21 | 8.28 | 7.37 | Activity [5]: Active; Activity [6]: Active; Activity [7]: Active
C[C@]12C=C3C(=O)OC(c4ccccc4)(c4ccccc4)C[C@@]3(OO1)OC2c1ccc(Cl)cc1 (stereo partly drawn) | 3.6 | – | – | – | IC50 [8]: 2.03 µg/mL (≈ 4.4 µM); IC50 [9]: 9.88 µg/mL (≈ 21.4 µM)
CC1O[C@]23CC(c4cccc(Cl)c4)OC(=O)C2=C[C@@]1(C)OO3 (stereo partly drawn) | 7.31 | – | – | – | –
COc1ccc(C2O[C@]34CCCC(=O)C3=C[C@@]2(C)OO4)cc1 (stereo partly drawn) | > 33 | – | – | – | IC50 [8]: 4.5 µg/mL (≈ 14.9 µM); IC50 [9]: 3.41 µg/mL (≈ 11.3 µM)
COc1ccc(C2O[C@]34CC(c5ccc(Cl)cc5)OC(=O)C3=C[C@@]2(C)OO4)cc1 (stereo partly drawn) | 4.31 | – | – | – | –
CC1O[C@]23CC(c4ccc(Br)cc4)OC(=O)C2=C[C@@]1(C)OO3 (stereo partly drawn) | 0.98 | 12 | 13 | 9.2 | –
COc1ccc(C2C[C@]34OO[C@](C)(C=C3C(=O)O2)C(C)O4)cc1OC (stereo partly drawn) | 11.1 | – | – | – | –
C[C@]12C=C3C(=O)CCC[C@@]3(OO1)OC2c1ccc([N+](=O)[O-])cc1 (stereo partly drawn) | > 31 | – | – | – | –
C[C@]12C=C3C(=O)OC(c4ccc(Cl)cc4)C[C@@]3(OO1)OC2c1ccc(Br)cc1 (stereo partly drawn) | 4.21 | – | – | – | –
COc1ccc(C2O[C@]34CC(c5ccc(OC)c(OC)c5)OC(=O)C3=C[C@@]2(C)OO4)cc1 (stereo partly drawn) | 4.38 | – | – | – | –
C[C@]12C=C3C(=O)OC(c4ccc(C(F)(F)F)cc4)C[C@@]3(OO1)OC2c1ccccc1 (stereo partly drawn) | 0.779 | 9.01 | 10.9 | 7.43 | –
COc1ccc(C2O[C@]34CC(c5ccc(Cl)cc5)N(C(=O)OC(C)(C)C)C(=O)C3=C[C@@]2(C)OO4)cc1 (stereo partly drawn) | 0.661 | 6.87 | 6.32 | 5.56 | –
COc1ccc(C2O[C@]34CC(c5ccccc5)CC(=O)C3=C[C@@]2(C)OO4)cc1 (stereo partly drawn) | 6.5 | – | – | – | –

Structure (SMILES) | IC50 [1] [µM] | IC50 [2] [µM] | IC50 [3] [µM] | IC50 [4] [µM] | further results
COC(=O)C1=C[C@]23CCCC[C@@H]2O[C@@]1(C)OO3 | 8.08 | – | – | – | –
C[C@]12C=C3C(=O)CC(c4ccccc4)C[C@@]3(OO1)OC2c1ccc([N+](=O)[O-])cc1 (stereo partly drawn) | 6.53 | – | – | – | IC50 [8]: 5.6 µg/mL (≈ 14.2 µM); IC50 [9]: 3.1 µg/mL (≈ 7.88 µM)
COc1ccc(C2C[C@]34OO[C@](C)(C=C3C(=O)O2)C(c2ccccc2)O4)cc1OC (stereo partly drawn) | 0.901 | 10.1 | > 24 | 11.7 | IC50 [8]: 0.52 µg/mL (≈ 1.27 µM); IC50 [9]: 3.28 µg/mL (≈ 7.99 µM)
C[C@]12C=C3C(=O)OC(c4ccccc4)(c4ccccc4)C[C@@]3(OO1)OC2c1ccc([N+](=O)[O-])cc1 (stereo partly drawn) | 3.79 | – | – | – | IC50 [8]: 3.49 µg/mL (≈ 7.4 µM); IC50 [9]: 5.25 µg/mL (≈ 11.1 µM)
COC(=O)c1ccc(C2O[C@]34CC(c5ccccc5)(c5ccccc5)OC(=O)C3=C[C@@]2(C)OO4)cc1 (stereo partly drawn) | 2.99 | – | – | – | IC50 [8]: 1.67 µg/mL (≈ 3.45 µM); IC50 [9]: 5.62 µg/mL (≈ 11.6 µM)
CC1O[C@]23CC(c4ccc(Cl)cc4)N(C(=O)OC(C)(C)C)C(=O)C2=C[C@@]1(C)OO3 (stereo partly drawn) | 1.04 | 6.21 | 7.2 | 7.3 | –
COc1ccc(C2C[C@]34OO[C@](C)(C=C3C(=O)O2)C(c2ccc([N+](=O)[O-])cc2)O4)cc1OC (stereo partly drawn) | 0.911 | 7.2 | 7.73 | 6.79 | Activity [5]: Active; Activity [6]: Active; Activity [7]: Active
CC1O[C@]23CC(c4ccc(F)cc4)OC(=O)C2=C[C@@]1(C)OO3 (stereo partly drawn) | 6.89 | – | – | – | –
C[C@]12C=C3C(=O)OC(c4cccc(Cl)c4)C[C@@]3(OO1)OC2c1ccc([N+](=O)[O-])cc1 (stereo partly drawn) | 3.91 | – | – | – | Activity [5]: Active; Activity [6]: Active; Activity [7]: Active
COc1ccc(C2O[C@]34CC(c5ccccc5)(c5ccccc5)OC(=O)C3=C[C@@]2(C)OO4)cc1 (stereo partly drawn) | 3.78 | – | – | – | IC50 [8]: 1.9 µg/mL (≈ 4.16 µM); IC50 [9]: 4.2 µg/mL (≈ 9.2 µM)
CC(C)(C)OC(=O)N1C(=O)C2=C[C@@]3(C)OO[C@]2(CC1c1ccc(Cl)cc1)OC3c1ccc([N+](=O)[O-])cc1 (stereo partly drawn) | 0.501 | 6.67 | 6.22 | 5.54 | IC50 [8]: 1.16 µg/mL (≈ 2.19 µM); IC50 [9]: 1.97 µg/mL (≈ 3.72 µM)
CC1O[C@]23CC(c4ccc(C(F)(F)F)cc4)OC(=O)C2=C[C@@]1(C)OO3 (stereo partly drawn) | 0.895 | 12.5 | 13.9 | 9.49 | –
C[C@]12C=C3C(=O)OC(c4ccc(C(F)(F)F)cc4)C[C@@]3(OO1)OC2c1ccc(Br)cc1 (stereo partly drawn) | 5.51 | – | – | – | –
COc1ccc(C2O[C@]34CC(c5ccc(F)cc5)OC(=O)C3=C[C@@]2(C)OO4)cc1 (stereo partly drawn) | 0.582 | 9.06 | 11.8 | 8.08 | IC50 [8]: 0.5 µg/mL (≈ 1.26 µM); IC50 [9]: 1.68 µg/mL (≈ 4.22 µM)
CC(C)(C)OC(=O)N1C(=O)C2=C[C@@]3(C)OO[C@]2(CC1c1ccc(Cl)cc1)OC3c1ccccc1 (stereo partly drawn) | 0.517 | 5.46 | 6.66 | 6.02 | –
COc1cccc(C2C[C@]34OO[C@](C)(C=C3C(=O)O2)C(C)O4)c1 (stereo partly drawn) | 7.76 | – | – | – | –
